# Measurements published in ChEMBL document CHEMBL4118025, “ent-Abietane and Tigliane Diterpenoids from the Roots of Euphorbia fischeriana and Their Inhibitory Effects against Mycobacterium smegmatis” (2017).
# Test system: Mycolicibacterium smegmatis
# Test: Antimycobacterial activity against Mycobacterium smegmatis after 24 hrs by microplate alamar blue assay
# Assay type: functional
# Summary of the method: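 Alamar blue viability read-out in 96-well microplates, following an earlier described method; test materials dissolved in DMSO at an initial 0.4 mg/mL; kanamycin positive control at 0.1 mg/mL; M. smegmatis strain preincubated 48 h before incubation with test materials.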
row,Compound,MIC [µg/mL]
1,CC(=O)O[C@@]12C[C@@H](C)[C@@]3(O)[C@@H](C=C(CO)C[C@]4(O)C(=O)C(C)=C[C@@H]34)[C@@H]1C2(C)C [PROSTRATIN],> 400
2,CC(=O)O[C@@]12C[C@@H](C)[C@@]3(O)[C@@H](C=C(CO[C@@H]4O[C@H](CO)[C@@H](O)[C@H](O)[C@H]4O)C[C@]4(O)C(=O)C(C)=C[C@@H]34)[C@@H]1C2(C)C [FISCHEROSIDES A],> 400
3,CC1=C2[C@@H](O)[C@@]3(O)CC[C@@H]4C(C)(C)CCC[C@@]4(C)[C@@H]3[C@@H](O)[C@H]2OC1=O,> 400
4,CC1(C)CCC[C@]2(C)[C@@H]1CC[C@]1(O)[C@H](O)C3=C(CO)C(=O)OC3=C[C@@H]21,> 400
5,CC1(C)CCC[C@]2(C)[C@@H]1C[C@H](O)C1=CC3=C(CO)C(=O)O[C@]3(O)[C@H](O)[C@H]12,> 400
6,CC1=C[C@H]2[C@@]3(O)[C@H](C)CC(=O)[C@@H](C(C)C)[C@@H]3C=C(CO)C[C@]2(O)C1=O,> 400
7,CC(=O)O[C@@]12[C@H](O)[C@@H](C)[C@@]3(O)[C@@H](C=C(CO)C[C@]4(O)C(=O)C(C)=C[C@@H]34)[C@@H]1C2(C)C,> 400
8,CC1(C)C(=O)CC[C@]2(C)[C@@H]1C[C@H](O)C1=CC3=C(CO)C(=O)O[C@@H]3[C@@H](O)[C@H]12,> 400
9,CC(=O)O[C@@]12C[C@@H](C)[C@@]3(O)[C@@H](C=C(CO[C@@H]4O[C@H](CO)[C@@H](OC(=O)c5cc(O)c(O)c(O)c5)[C@H](O)[C@H]4O)C[C@]4(O)C(=O)C(C)=C[C@@H]34)[C@@H]1C2(C)C,> 400
10,CC(=O)O[C@@]12C[C@@H](C)[C@@]3(O)[C@@H](C=C(C(=O)O)C[C@]4(O)C(=O)C(C)=C[C@@H]34)[C@@H]1C2(C)C,> 400
11,CC1(C)C(=O)CC[C@]2(C)[C@@H]1CCC1=CC3=C(CO)C(=O)O[C@@H]3[C@@H](O)[C@H]12,> 400
12,CC1=C2C(=C[C@H]3[C@]4(C)CCCC(C)(C)[C@H]4CC[C@]34O[C@H]24)OC1=O,> 400

# Next, values leading:
row,MIC [µg/mL],Compound
1,400,CC1=C2C=C3[C@@H](O)C[C@@H]4C(C)(C)CCC[C@@]4(C)[C@@H]3[C@@H](O)[C@@]2(O)OC1=O
2,> 400,CC(=O)O[C@@]12C[C@@H](C)[C@@]3(O)[C@@H](C=C(C=O)C[C@]4(O)C(=O)C(C)=C[C@@H]34)[C@@H]1C2(C)C
3,> 400,CC(=O)O[C@@]12C[C@@H](C)[C@@]3(O)[C@@H](C=C(CO[C@@H]4O[C@H](CO)[C@@H](O)[C@H](OC(=O)c5cc(O)c(O)c(O)c5)[C@H]4O)C[C@]4(O)C(=O)C(C)=C[C@@H]34)[C@@H]1C2(C)C
4,> 400,CC(=O)O[C@@]12C[C@](C)(O)[C@H]3[C@@H](C=C(CO)C[C@]4(O)C(=O)C(C)=C[C@@H]34)[C@@H]1C2(C)C
5,200,CC1(C)CCC[C@]2(C)[C@@H]1CCC1=CC3=C(CO)C(=O)O[C@]3(O)[C@H](O)[C@H]12
6,300,CC1=C2[C@@H](OC1=O)C(=O)[C@H]1[C@]3(C)CCCC(C)(C)[C@H]3CC[C@@]1(O)[C@H]2O
7,100,CC1(C)CCC[C@]2(C)[C@@H]1CC[C@@]13O[C@@H]1C1=C(CO)C(=O)OC1=C[C@@H]23
8,10,NC[C@H]1O[C@H](O[C@H]2[C@H](O)[C@@H](O[C@H]3O[C@H](CO)[C@@H](O)[C@H](N)[C@H]3O)[C@H](N)C[C@@H]2N)[C@H](O)[C@@H](O)[C@@H]1O [KANAMYCIN]
9,1.5,CC1(C)CCC[C@]2(C)[C@@H]1CC[C@@]13O[C@@H]1C1=C(CO)C(=O)O[C@]14O[C@@H]4[C@@H]23
